ADAM10 inh: inhibitors of human ADAM10; recombinant ADAM10, EDANS/DABCYL FRET peptide cleavage, 3 h; inhibition, % at 7 µM; 370,000 compounds, 0.62% hits;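 active = inhibition above a per-campaign cutoff equal to the mean of compounds falling between control-based bounds plus 3 SD, cut at about 20% in these data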
Target sequence (O14672 214-748 limits assumed): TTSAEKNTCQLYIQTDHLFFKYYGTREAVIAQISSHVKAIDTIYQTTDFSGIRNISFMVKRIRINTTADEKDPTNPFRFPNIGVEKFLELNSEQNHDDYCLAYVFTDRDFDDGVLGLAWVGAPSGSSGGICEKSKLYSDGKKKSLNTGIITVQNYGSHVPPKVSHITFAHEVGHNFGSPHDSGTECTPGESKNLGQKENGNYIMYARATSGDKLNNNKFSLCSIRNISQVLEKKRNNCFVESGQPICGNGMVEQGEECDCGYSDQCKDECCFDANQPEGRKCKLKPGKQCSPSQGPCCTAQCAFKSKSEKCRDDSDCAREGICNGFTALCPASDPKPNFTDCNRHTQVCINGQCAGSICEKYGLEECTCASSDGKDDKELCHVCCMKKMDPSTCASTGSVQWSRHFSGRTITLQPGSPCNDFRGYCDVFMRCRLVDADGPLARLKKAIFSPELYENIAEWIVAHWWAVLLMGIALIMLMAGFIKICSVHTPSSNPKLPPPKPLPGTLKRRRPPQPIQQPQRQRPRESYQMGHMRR
GASC-1 inh: inhibitors of human GASC-1 (JMJD2C) demethylase; inhibition, % at 2.35 µM; 330,000 compounds, 0.069% hits; GST-JMJD2C(1-420) H3K9me3 demethylation, DELFIA europium; AID 2099;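 active = more than half of a compound's replicate wells show inhibition beyond 50%, single wells judged on their own value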;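 note: signal counts dimethyl H3K9 product captured on neutravidin plate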
KLK7 zymogen act: activates the human kallikrein-7 zymogen; purified proKLK7, EDANS-DABCYL substrate fluorescence; 100% is mature enzyme control, 0% vehicle; activation, % at 7 µM; 370,000 compounds, 0.9% hits; AID 652039;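 active = activation above the mean of all tested compounds plus 3 SD, computed per campaign excluding outliers beyond control limits, cut at about 13% in these data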
Target sequence (P49862 whole entry, looked up): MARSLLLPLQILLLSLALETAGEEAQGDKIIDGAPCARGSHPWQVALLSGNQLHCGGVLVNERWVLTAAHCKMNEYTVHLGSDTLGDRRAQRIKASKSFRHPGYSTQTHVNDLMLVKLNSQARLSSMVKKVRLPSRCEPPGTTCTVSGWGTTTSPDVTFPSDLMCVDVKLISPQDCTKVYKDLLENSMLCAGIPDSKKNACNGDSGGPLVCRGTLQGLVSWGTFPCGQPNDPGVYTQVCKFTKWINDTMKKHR
NR2E3 ag-1: activates human photoreceptor nuclear receptor NR2E3. Q9Y5X4. GST-NR2E3/biotin-RetCOR TR-FRET, 1536-well. inhibition of corepressor binding, % at 4.78 µM. 320,000 compounds, 0.12% hits. AID 2300;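 active = percent inhibition above the cutoff of mean plus 3 SD of all tested compounds, set per screening campaign, cut at about 20% in these data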
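System: GST-tagged NR2E3 plus biotinylated RetCOR corepressor; Buffer or medium: pH 7.5 Tris-based buffer; Probe or stimulus: RetCOR corepressor, biotinylated, 7 nM; Doses: compound at 4.8 µM, single dose; Schedule: 5 h incubation at 4 °C; Technique: time-resolved FRET; Evaluation: percent inhibition of TR-FRET ratio; Replication: one well per compound, singlicate testing.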
ADAM17 inh: inhibits human ADAM17; recombinant ADAM17, EDANS/DABCYL FRET peptide cleavage; 370,000 compounds, 0.83% hits; inhibition, % at 6.95 µM; P78536;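 active = inhibition above the mean of compounds lying between control limits plus 3 SD, set per campaign, cut at about 8.5% in these data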
NR2E3 ag-2: human photoreceptor-specific nuclear receptor agonism; CHO-S Gal4-NCOR/VP16-NR2E3 two-hybrid, luciferase; inhibition of corepressor binding, % at 3.98 µM; Q9Y5X4; 360,000 compounds, 0.35% hits;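 active = inhibition above the mean of all tested compounds plus 3 SD, cut at about 70% in these data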;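 note: higher means lower luciferase signal from less NR2E3 corepressor binding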
NR2E3 agonist cf: confirmation of human NR2E3 nuclear receptor agonists. activation (reported as inhibition), % at 3.98 µM. cell-free NR2E3 corepressor release, TR-FRET, 5 h. shares compounds with NR2E3 ag-1. 360 compounds, 39% hits; in the data active = activation above about 20%
PPARg-NCOR2 ag: PPARg-NCOR2 interaction agonism, NR2E3 counter-screen. inhibition, % at 3.98 µM. AID 504787. TR-FRET PPARg-NCOR2 coregulator interaction, biochemical. 360 compounds, 45% hits. shares compounds with NR2E3 ag-1; in the data active = inhibition above about 20%
Each line names hits and unclear results; the compound was inactive in the other large screens (follow-up assays come after a bar, where shown). Most compounds without a hit are left out; they make up all but 2.5% or so of the library.

COc1cccc(C(=O)Nc2ccc3ccccc3c2)c1	NR2E3 ag-1 30 | NR2E3 agonist cf inactive | PPARg-NCOR2 ag inactive
CC(C)Cc1c2c([nH]c(=S)c1C#N)CCCC2	NR2E3 ag-1 38.2 | NR2E3 agonist cf 33.8 | PPARg-NCOR2 ag 35.9
CCN(CC(=O)NC(C)C)Cc1nc2c(Br)cc(Br)cc2c(=O)[nH]1	NR2E3 ag-1 55 | NR2E3 agonist cf 56 | PPARg-NCOR2 ag 48
CC(=O)Nc1cccc(OCCCNS(=O)(=O)c2ccc(C#N)cc2)c1	none
COc1ccc(-n2c(Cc3cccn3C)nnc2SCC(=O)Nc2ccccc2)cc1	none
CCCCOC(=O)CSC1=C(C#N)C(c2ccccc2OCC)C(C#N)C(=O)N1 (stereo unspecified)	NR2E3 ag-1 21.8 (no result: ADAM10 inh, KLK7 zymogen act, ADAM17 inh) | NR2E3 agonist cf inactive | PPARg-NCOR2 ag 36.5
COCCN(C(=O)c1cc2c(s1)CCCCC2)c1c(N)n(Cc2ccccc2)c(=O)[nH]c1=O	none
Cc1cccc(-n2c(=S)[nH]c3c(oc4ccccc43)c2=O)c1	NR2E3 ag-1 37 | NR2E3 agonist cf 35 | PPARg-NCOR2 ag 25
COc1ccc(C(=O)CSc2nnc(-c3ccc(C(C)(C)C)cc3)n2C)cc1	none (no result: GASC-1 inh, NR2E3 ag-1, NR2E3 ag-2)
CCc1noc(C)c1C(=O)NC1CCCc2c1cnn2-c1cc(C)cc(C)c1 (stereo unspecified)	none
O=C(Cn1ccc2cc(S(=O)(=O)N3CCCC3)ccc21)NCCc1ccccc1	none
COC(=O)[C@]12CCCCC=C1N(Cc1ccc(OC)cc1)C(=O)[C@@H]2CC(=O)N1CCSCC1	none (no result: GASC-1 inh, NR2E3 ag-1, NR2E3 ag-2)
O=C(C1=C(O)C(=O)N(CCCN2CCOCC2)C1c1ccccn1)c1cc2ccccc2o1 (stereo unspecified)	NR2E3 ag-1 34 | NR2E3 agonist cf inactive | PPARg-NCOR2 ag 22
Cc1ccc(NC(=S)NNC(=O)CSc2nc3ccccc3c(=O)n2-c2ccc(Cl)cc2)cc1	none (no result: GASC-1 inh, NR2E3 ag-1, NR2E3 ag-2)
COc1ccc(N/C(N)=N/c2nc(C)cc(C)n2)c(OC)c1	none
C[C@@H]1NC(=O)N[C@@H]1CCCCCC(=O)O	NR2E3 ag-1 76 | NR2E3 agonist cf 77 | PPARg-NCOR2 ag 72
CC1NC(=O)NC1CCCCCC(=O)NCCc1ccccc1 (stereo unspecified)	NR2E3 ag-1 69 | NR2E3 agonist cf 75 | PPARg-NCOR2 ag 70
O=C(C1=C(O)C(=O)N(CCN2CCOCC2)C1c1ccc(F)cc1)c1cc2ccccc2o1 (stereo unspecified)	NR2E3 ag-1 27 | NR2E3 agonist cf 31 | PPARg-NCOR2 ag 32
Cc1cc(C)cc(NC(=O)c2cc3c(=O)n4ccccc4nc3s2)c1	none
CC(C)C(C)NC(=O)COC(=O)c1cccc(C(=O)OCC(=O)NC(C)C(C)C)n1 (stereo unspecified)	none
CC(C)(C)c1cc(C2COC(=O)COCCOCC(=O)OCCOCCO2)cc(C(C)(C)C)c1O (stereo unspecified)	none (no result: GASC-1 inh, NR2E3 ag-1)
Cc1ccc(S(=O)(=O)NCC(=O)OCC(=O)Nc2ccc(C)c(S(=O)(=O)N3CCOCC3)c2)cc1	none (no result: NR2E3 ag-1)
CN(c1ccccc1)S(=O)(=O)c1ccc(NC(=O)c2ccccc2)cc1	none
CC(C)CNS(=O)(=O)c1ccc(CCC(=O)N2CCN(Cc3ccc4c(c3)OCO4)CC2)cc1	none
Clc1cccc(Cl)c1Cn1c(-c2cccnc2Cl)nc2ccccc21	GASC-1 inh 52 (no result: ADAM10 inh, KLK7 zymogen act, ADAM17 inh)
C=CCC[C@H](Cc1ccc(F)cc1)C(=O)OC[C@H]1CCCN1C(=O)[C@@H](CC=C)CC(=O)NCCO	none (no result: GASC-1 inh, NR2E3 ag-1)
Cc1ccc(C(=O)Nc2nc3ccccc3c(=O)s2)cc1	NR2E3 ag-1 23.1 | NR2E3 agonist cf 42.8 | PPARg-NCOR2 ag 46.2
COc1cccc(-c2nc(CSCC(=O)N3CCc4ccccc43)c(C)o2)c1	none
S=C(Nc1ccc(Oc2ccccc2)cc1)NC1CCCCCC1	ADAM17 inh 9.5
CCCC1=NN2C(=N)/C(=C\c3ccc(SCc4ccco4)o3)C(=O)N=C2S1	NR2E3 ag-1 20 (no result: ADAM10 inh, KLK7 zymogen act, ADAM17 inh) | NR2E3 agonist cf inactive | PPARg-NCOR2 ag 61
N#Cc1c(-c2ccco2)c2c([nH]c1=S)CCCC2	NR2E3 ag-1 38.7 | NR2E3 agonist cf inactive | PPARg-NCOR2 ag 22.6
CC(CNC(=O)CCS(=O)(=O)c1cc2c(cc1Cl)NC(=O)CO2)c1ccccc1 (stereo unspecified)	none
CS(=O)(=O)Nc1ccc(-c2n[nH]c(=S)n2-c2ccccc2)cc1	NR2E3 ag-1 26.8 | NR2E3 agonist cf inactive | PPARg-NCOR2 ag inactive
CCOC(=O)C(=O)NNc1ccccc1OC	none
O=C(CSc1ncccn1)Nc1cc(Cl)ccc1[N+](=O)[O-]	none
O=C(Cn1c(=O)n(CCc2c[nH]c3ccccc23)c(=O)c2cccnc21)Nc1ccccc1F	none
O=[N+]([O-])c1cc(C(F)(F)F)ccc1NCCc1c[nH]c2ccccc12	none
Cc1ccc2c(c1)oc(=O)n2CC(=O)c1ccccc1	none
Cc1ccc(-n2c(SCC(=O)C(C)(C)C)nnc2-c2cccc(C)c2)cc1	none (no result: GASC-1 inh, NR2E3 ag-1, NR2E3 ag-2)
COCCCN1C(=O)C(O)=C(C(=O)c2ccco2)C1c1ccccc1 (stereo unspecified)	NR2E3 ag-1 21.6 | NR2E3 agonist cf inactive | PPARg-NCOR2 ag inactive
CS(=O)(=O)N1CCN(c2ccc(Cl)cc2[N+](=O)[O-])CC1	NR2E3 ag-1 42 | NR2E3 agonist cf inactive | PPARg-NCOR2 ag inactive
COc1ccc(OC)c(Nc2nc(-c3cccs3)cs2)c1	GASC-1 inh 51
O=c1c2oc3ccccc3c2[nH]c(=S)n1-c1ccccc1	NR2E3 ag-1 50 | NR2E3 agonist cf 45 | PPARg-NCOR2 ag 45
CCOC(=O)C1=CCN(Cc2ccccc2)CC1	none
Cc1ccc(CNCc2ccco2)cc1	none (no result: NR2E3 ag-1)
O=C(O)CCC(=O)N1CCN(c2nc(-c3ccccc3Cl)c3cc(Br)ccc3n2)CC1	NR2E3 ag-1 24 | NR2E3 agonist cf inactive | PPARg-NCOR2 ag inactive
O=C(O)c1cc(-c2ccco2)nc2ccc(Br)cc12	NR2E3 ag-1 34 | NR2E3 agonist cf 26 | PPARg-NCOR2 ag 29
CCCNC(=O)C(Cc1cccc(OC)c1)NC(=O)c1ccc(C#N)cc1 (stereo unspecified)	none
C[C@@H](N)C(=O)NC[C@H]1CC[C@H](C(=O)N[C@@H](Cc2ccccc2)C(=O)O)CC1	none (no result: NR2E3 ag-1)
O=C(C1=C(O)C(=O)N(CCN2CCOCC2)C1c1cccc(Br)c1)c1cc2ccccc2o1 (stereo unspecified)	NR2E3 ag-1 35 | NR2E3 agonist cf 52 | PPARg-NCOR2 ag 57
COc1ccc(N2CCN(C(=O)CN3c4cccc5cccc(c45)S3(=O)=O)CC2)cc1	none (no result: NR2E3 ag-1)
O=S(=O)(Nc1ccc2ccccc2n1)c1ccc2c(c1)CCO2	none
CCOc1cccc(C2C(C(=O)c3ccc(C)o3)=C(O)C(=O)N2Cc2ccncc2)c1 (stereo unspecified)	NR2E3 ag-1 26 | NR2E3 agonist cf inactive | PPARg-NCOR2 ag inactive
Cc1ccc(-n2c(=S)[nH]c3c(oc4ccccc43)c2=O)cc1	NR2E3 ag-1 20 | NR2E3 agonist cf 43 | PPARg-NCOR2 ag 34

Screens deposited in PubChem BioAssay by several laboratories.
